Results: ChEMBL document CHEMBL1795215, “Design, synthesis and biological assessment of novel N-substituted 3-(phthalimidin-2-yl)-2,6-dioxopiperidines and 3-substituted 2,6-dioxopiperidines for TNF-α inhibitory activity” (Bioorg Med Chem, 2011)

Key:
[1] = system: RAW264.7; test: Inhibition of LPS-induced TNFalpha production in mouse RAW264.7 cells assessed as TNFalph activity at 30 uM by ELISA relative to untreated control; type: functional; set-up: scale not given: the % may be the effect or the level left
Method in brief: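 RAW 264.7 cells were cultured and exposed to compound at 30 μM together with LPS. TNF-α protein in the culture medium was quantified by a mouse TNF-α-specific ELISA and expressed as % of the appropriate control. Values are mean ± S.E.M., n = 3, with Student's t-test (P<0.05 significant).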

[2] = Toxicity against mouse RAW264.7 cells assessed as cell viability at 30 uM by Cell titer 96 squeous one solution cell proliferation assay untreated control; type: cell-based; details: read-out: Activity
Method in brief: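 Viability of RAW 264.7 cells given 30 μM compound with LPS was read by CellTiter 96 Aqueous One tetrazolium dye formation, with absorbance at 490 nm. Results are % change in O.D. versus the appropriate control, mean ± S.E.M., n = 3, with Student's t-test (P<0.05 significant).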

[3] = system: RAW264.7; test: Inhibition of LPS-induced TNFalpha production in mouse RAW264.7 cells assessed as TNFalph activity at 30 uM by ELISA relative to thalidomide; type: functional
Method in brief: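 LPS-stimulated RAW 264.7 cells were treated at 30 μM, and TNF-α in the medium was measured by mouse TNF-α ELISA as % of vehicle control (n = 3). Fold activity relative to thalidomide = (100 − compound TNF-α % control)/(100 − thalidomide TNF-α % control).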

Row | SMILES | Activity [1] [%] | viability at 30 µM [2] [%] | fold change (FC) [3]
1 | O=C1CCC(N2Cc3ccccc3C2=O)C(=O)N1CSC(=S)NC1CCCCC1 (stereo unspecified) | 55 | 103 | 45
2 | O=C1CCC(N2Cc3ccccc3C2=O)C(=O)N1CSC(=S)N1CCCCC1 (stereo unspecified) | 96 | 112 | 4
3 | O=C1CCCC(=O)N1CN1C(=O)CCC(N2Cc3ccccc3C2=O)C1=O (stereo unspecified) | 79 | 102 | 21
4 | O=C1CCC(N2Cc3ccccc3C2=O)C(=O)N1CN1C(=S)CCCC1=S (stereo unspecified) | 63 | 94 | 37
5 | O=C1CCC(N2Cc3ccccc3C2=O)C(=O)N1CN1C(=O)c2ccccc2C1=O (stereo unspecified) | 88 | 98 | 12
6 | O=C1CCC(N2Cc3ccccc3C2=O)C(=O)N1CN1C(=S)c2ccccc2C1=S (stereo unspecified) | 52 | 82 | 48
7 | O=C1CCC(N2S(=O)(=O)c3ccccc3S2(=O)=O)C(=O)N1 (stereo unspecified) | 55 | 109 | 45
8 | N=C1N/C(=N\C2CCC(=O)NC2=O)c2ccccc21 (stereo unspecified) | 61 | 116 | 39
9 | N=C1c2ccccc2C(=O)N1C1CCC(=O)NC1=O (stereo unspecified) | 67 | 84 | 33
10 | O=C1CCC(N2C(=O)c3cccnc3C2=O)C(=O)N1 (stereo unspecified) | 104 | 95 | -4
11 | O=C1CCC(N2C(=O)c3ccncc3C2=O)C(=O)N1 (stereo unspecified) | 96 | 96 | 4
12 | Nc1cccc2c1CN(C1CCC(=O)NC1=O)C2=O (stereo unspecified) [LENALIDOMIDE] | 109 | 106 | -9
